Key:
[1] = system: mouse opioid μ receptor expressed in CHO cell lines; experiment: In vitro competitive radioligand binding assay, MOR; settings: ratio of Ki values
Procedure, shortened: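 CHO membranes (30 μg) expressing mouse μ or κ, or human δ, opioid receptor were incubated with radioligand and varied test compound in TME (pH 7.4) for 1.5 h at 30 °C, then filtered. Nonspecific binding was defined with 5 μM naltrexone, U50,488 or SNC80.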

[2] = target: human δ opioid receptor expressed in CHO cell lines (Homo sapiens, UniProt P41143); experiment: In vitro competitive radioligand binding assay, DOR; settings: ratio of Ki values
Sequence of human δ opioid receptor expressed in CHO cell lines (P41143 whole entry): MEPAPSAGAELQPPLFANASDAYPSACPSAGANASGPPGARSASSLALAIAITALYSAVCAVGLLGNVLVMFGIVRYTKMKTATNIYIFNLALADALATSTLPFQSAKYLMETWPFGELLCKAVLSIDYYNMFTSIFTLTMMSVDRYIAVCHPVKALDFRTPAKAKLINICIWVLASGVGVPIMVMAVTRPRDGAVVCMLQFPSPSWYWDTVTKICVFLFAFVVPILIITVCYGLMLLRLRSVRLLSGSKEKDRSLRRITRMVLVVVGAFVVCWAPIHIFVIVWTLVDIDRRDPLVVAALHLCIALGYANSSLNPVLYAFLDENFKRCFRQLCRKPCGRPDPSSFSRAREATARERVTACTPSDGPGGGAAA

[3] = target: DOR (DOR-CHO membrane protein) (Homo sapiens, UniProt P41143); experiment: DOR [35S]-GTPγS functional assay; type: biochemical
Sequence of DOR (DOR-CHO membrane protein) (P41143 whole entry): as above

patients = settings: long-term study; cited from earlier work
[4] = male rats, after oral administration; cited from earlier work
male Swiss Webster mice = experiment: Carmine red dye assay; type: in vivo, mouse; settings: test compound 10 mg/kg oral gavage, morphine 5 mg/kg
Procedure, shortened: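 Male Swiss Webster mice (5–8 wk, 25–35 g), 5–6 per group, housed singly. Test compound 10 mg/kg or vehicle given p.o. 5 min before morphine 5 mg/kg injection. Twenty min after morphine, 0.2 mL 6% carmine red in 0.5% CMC/ddH₂O given p.o. Time to first red pellet recorded, 6 h cut-off. One-way ANOVA with corrected Dunnett test.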

gastrointestinal transit = settings: MNTX intraperitoneally, morphine 5 mg/kg s.c.; cited from earlier work
CYP3A4 = settings: cited from earlier work

O=C(Cc1cc[nH]n1)N[C@H]1CC[C@@]2(O)[C@H]3Cc4ccc(O)c5c4[C@@]2(CCN3CC2CC2)[C@H]1O5 [Compound 2, 17-Cyclopropylmethyl-3,14β-dihydroxy-4,5α-epoxy-6α-(3′-pyrazolylacetamido)morphinan]
selectivity for the MOR over both the KOR and DOR [1]: at least a hundred-fold

O=C(Cc1cn[nH]c1)N[C@H]1CC[C@@]2(O)[C@H]3Cc4ccc(O)c5c4[C@@]2(CCN3CC2CC2)[C@H]1O5 [Compound 5, 17-Cyclopropylmethyl-3,14β-dihydroxy-4,5α-epoxy-6α-(4′-pyrazolylacetamido)morphinan]
selectivity for the MOR over both the KOR and DOR [1]: at least a hundred-fold

O=C(Cc1cc[nH]n1)N[C@@H]1CC[C@@]2(O)[C@H]3Cc4ccc(O)c5c4[C@@]2(CCN3CC2CC2)[C@H]1O5 [Compound 14, 17-Cyclopropylmethyl-3,14β-d/hydroxy-4,5α-epoxy-6β-(3′-pyrazolylacetamldo)morphinan]
δ/μ selectivity [2]: hundreds-fold

O=C(CCc1cc[nH]n1)N[C@@H]1CC[C@@]2(O)[C@H]3Cc4ccc(O)c5c4[C@@]2(CCN3CC2CC2)[C@H]1O5 [Compound 15]
δ/μ selectivity [2]: hundreds-fold

O=C(N[C@@H]1CC[C@@]2(O)[C@H]3Cc4ccc(O)c5c4[C@@]2(CCN3CC2CC2)[C@H]1O5)c1cnc[nH]1 [Compound 19, 17-Cyclopropylmethyl-3,14β-dlhydroxy-4,5α-epoxy-6β-(5′-imldazolylcarboxamldo)morphinan]
EC50 [3]: 19.1 ± 5.91 nM

O=C(N[C@@H]1CC[C@@]2(O)[C@H]3Cc4ccc(O)c5c4[C@@]2(CCN3CC2CC2)[C@H]1O5)c1ncc[nH]1 [Compound 22, 17-Cyclopropylmethyl-3,14β-dihydroxy-4,5α-epoxy-6β-(2′-imidazolylcarboxamido)morphinan]
δ/μ selectivity [2]: hundreds-fold

O=C(Cc1ncc[nH]1)N[C@@H]1CC[C@@]2(O)[C@H]3Cc4ccc(O)c5c4[C@@]2(CCN3CC2CC2)[C@H]1O5 [Compound 23, 17-Cyclopropylmethyl-3,14β-dihydroxy-4,5α-epoxy-6β-(2′-imidazolylacetamido)morphinan]
δ/μ selectivity [2]: hundreds-fold

C[N@+]1(CC2CC2)CC[C@]23c4c5ccc(O)c4O[C@H]2C(=O)CC[C@@]3(O)[C@H]1C5 [MNTX, methylnaltrexone]
cardiac-related adverse event, share of patients (patients): less than 1%
oral bioavailability [4]: < 1%
reversal of the inhibitory effects of morphine on GI motility (male Swiss Webster mice): no blockage was observed
block of the antitransit effects of morphine (gastrointestinal transit): effective

CC(C)(NC(=O)C1=C(O)[C@@H]2Oc3c(O)ccc4c3[C@@]23CCN(CC2CC2)[C@H](C4)[C@]3(O)C1)c1nc(-c2ccccc2)no1 [naldemedine]
substrate of CYP3A4 (CYP3A4): substrates

C=CCN1CC[C@]23c4c5ccc(O)c4O[C@H]2[C@@H](OCCOCCOCCOCCOCCOCCOCCOC)CC[C@@]3(O)[C@H]1C5 [naloxegol]
substrate of CYP3A4 (CYP3A4): substrates

Reference: PMC10546485 (Journal of medicinal chemistry, 2022)
